# Experimental data: ChEMBL document CHEMBL5724801, “EUbOPEN Chemogenomics Library - Multiplex” (2024)
# Values joined by “and” are separate entries in the source; they are usually repeats but may differ in a detail not shown here. Equal values may be shown once.
# System: HEK-293T
# Test: Multiplex assay against HEK293T
# Type: toxicity, cell-based
# Conditions: human
# In short: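 Cells were classed with CellPathfinder machine-learning gating, first as Hoechst high-intensity objects or normal cells, then (normal cells) as healthy, pyknosed or fragmented nuclei, and finally (pyknosed cells) as mitotic or apoptotic. Staining of live cells at seeding used Hoechst33342, BioTracker Green Microtubule Cytoskeleton Dye, MitoTracker Red and Annexin V Alexa Fluor 680, with imaging on a CQ1 microscope at 37°C and 5% CO2 after compound addition. Tubulin, mitochondrial-mass and membrane-permeability phenotypes are per cents of healthy-nucleus cells.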
# [1] = 12 h, 1 µM, compound concentration 1 uM
# [2] = 12 h, 10 µM, compound concentration 10 uM
# [3] = 24 h, 1 µM, compound concentration 1 uM
# [4] = 24 h, 10 µM, compound concentration 10 uM
# [5] = 48 h, 1 µM, compound concentration 1 uM
# [6] = 48 h, 10 µM, compound concentration 10 uM
smiles,measurement,setting,value
O=C(NCCN1CCC(n2c(=O)[nH]c3cc(Cl)ccc32)CC1)c1ccc(F)cc1 [HALOPEMIDE],Population Apoptotic (%),[1],46% and 43%
same,Population Fragmented Nuclei (%),[1],5%
same,Population Healthy Nuclei (%),[1],81% and 79%
same,Population Hoechst High Intensity Objects (%),[1],7% and 10%
same,Population Membrane Permeable-Phenotype (%),[1],0%
same,Population Mitochondria Different-Phenotype (%),[1],54% and 62%
same,Population Mitotic Cells (%),[1],53% and 56%
same,Population Normal (%),[1],92% and 89%
same,Population Pyknosed Nuclei (%),[1],13% and 15%
same,Population Tubulin-Different-Phenotype (%),[1],42% and 29%
same,Total Cell Count,[1],334 and 373
same,Population Apoptotic (%),[2],39% and 65%
same,Population Fragmented Nuclei (%),[2],5% and 6%
same,Population Healthy Nuclei (%),[2],74% and 72%
same,Population Hoechst High Intensity Objects (%),[2],14% and 13%
same,Population Membrane Permeable-Phenotype (%),[2],0% and 1%
same,Population Mitochondria Different-Phenotype (%),[2],76% and 84%
same,Population Mitotic Cells (%),[2],60% and 34%
same,Population Normal (%),[2],85% and 86%
same,Population Pyknosed Nuclei (%),[2],20% and 21%
same,Population Tubulin-Different-Phenotype (%),[2],68% and 59%
same,Total Cell Count,[2],460 and 319
same,Population Apoptotic (%),[3],40%
same,Population Fragmented Nuclei (%),[3],7% and 9%
same,Population Healthy Nuclei (%),[3],79%
same,Population Hoechst High Intensity Objects (%),[3],3% and 6%
same,Population Membrane Permeable-Phenotype (%),[3],1% and 0%
same,Population Mitochondria Different-Phenotype (%),[3],35% and 37%
same,Population Mitotic Cells (%),[3],59%
same,Population Normal (%),[3],96% and 93%
same,Population Pyknosed Nuclei (%),[3],12% and 11%
same,Population Tubulin-Different-Phenotype (%),[3],24% and 21%
same,Total Cell Count,[3],471 and 508
same,Population Apoptotic (%),[4],27% and 64%
same,Population Fragmented Nuclei (%),[4],8% and 9%
same,Population Healthy Nuclei (%),[4],72% and 70%
same,Population Hoechst High Intensity Objects (%),[4],8%
same,Population Membrane Permeable-Phenotype (%),[4],1% and 0%
same,Population Mitochondria Different-Phenotype (%),[4],63% and 78%
same,Population Mitotic Cells (%),[4],72% and 35%
same,Population Normal (%),[4],91%
same,Population Pyknosed Nuclei (%),[4],19% and 20%
same,Population Tubulin-Different-Phenotype (%),[4],64% and 62%
same,Total Cell Count,[4],580 and 361
same,Population Apoptotic (%),[5],30% and 28%
same,Population Fragmented Nuclei (%),[5],13%
same,Population Healthy Nuclei (%),[5],79%
same,Population Hoechst High Intensity Objects (%),[5],1% and 3%
same,Population Membrane Permeable-Phenotype (%),[5],1% and 0%
same,Population Mitochondria Different-Phenotype (%),[5],21%
same,Population Mitotic Cells (%),[5],69% and 71%
same,Population Normal (%),[5],98% and 96%
same,Population Pyknosed Nuclei (%),[5],6% and 7%
same,Population Tubulin-Different-Phenotype (%),[5],16% and 10%
same,Total Cell Count,[5],841 and 675
same,Population Apoptotic (%),[6],37% and 60%
same,Population Fragmented Nuclei (%),[6],14%
same,Population Healthy Nuclei (%),[6],72% and 74%
same,Population Hoechst High Intensity Objects (%),[6],8% and 6%
same,Population Membrane Permeable-Phenotype (%),[6],1%
same,Population Mitochondria Different-Phenotype (%),[6],57% and 64%
same,Population Mitotic Cells (%),[6],62% and 40%
same,Population Normal (%),[6],91% and 93%
same,Population Pyknosed Nuclei (%),[6],12% and 11%
same,Population Tubulin-Different-Phenotype (%),[6],55%
same,Total Cell Count,[6],706 and 531
c1cc(OCCCN2CCCCC2)ccc1CN1CCCCC1 [JNJ-5207852],Population Apoptotic (%),[1],36% and 47%
same,Population Fragmented Nuclei (%),[1],6% and 10%
same,Population Healthy Nuclei (%),[1],84% and 75%
same,Population Hoechst High Intensity Objects (%),[1],5%
same,Population Membrane Permeable-Phenotype (%),[1],0%
same,Population Mitochondria Different-Phenotype (%),[1],36% and 53%
same,Population Mitotic Cells (%),[1],63% and 52%
same,Population Normal (%),[1],94%
same,Population Pyknosed Nuclei (%),[1],8% and 13%
same,Population Tubulin-Different-Phenotype (%),[1],21% and 17%
same,Total Cell Count,[1],577 and 310
same,Population Apoptotic (%),[2],40% and 66%
same,Population Fragmented Nuclei (%),[2],7%
same,Population Healthy Nuclei (%),[2],75% and 67%
same,Population Hoechst High Intensity Objects (%),[2],7% and 11%
same,Population Membrane Permeable-Phenotype (%),[2],0% and 1%
same,Population Mitochondria Different-Phenotype (%),[2],63% and 69%
same,Population Mitotic Cells (%),[2],59% and 33%
same,Population Normal (%),[2],92% and 88%
same,Population Pyknosed Nuclei (%),[2],17% and 24%
same,Population Tubulin-Different-Phenotype (%),[2],52% and 41%
same,Total Cell Count,[2],328 and 259
same,Population Apoptotic (%),[3],25% and 41%
same,Population Fragmented Nuclei (%),[3],6% and 11%
same,Population Healthy Nuclei (%),[3],82% and 79%
same,Population Hoechst High Intensity Objects (%),[3],5% and 3%
same,Population Membrane Permeable-Phenotype (%),[3],1% and 0%
same,Population Mitochondria Different-Phenotype (%),[3],20% and 30%
same,Population Mitotic Cells (%),[3],74% and 58%
same,Population Normal (%),[3],94% and 96%
same,Population Pyknosed Nuclei (%),[3],11% and 9%
same,Population Tubulin-Different-Phenotype (%),[3],15% and 12%
same,Total Cell Count,[3],710 and 447
same,Population Apoptotic (%),[4],47% and 65%
same,Population Fragmented Nuclei (%),[4],9% and 8%
same,Population Healthy Nuclei (%),[4],77% and 79%
same,Population Hoechst High Intensity Objects (%),[4],6% and 5%
same,Population Membrane Permeable-Phenotype (%),[4],1% and 2%
same,Population Mitochondria Different-Phenotype (%),[4],47% and 50%
same,Population Mitotic Cells (%),[4],52% and 34%
same,Population Normal (%),[4],93% and 94%
same,Population Pyknosed Nuclei (%),[4],13% and 11%
same,Population Tubulin-Different-Phenotype (%),[4],44% and 35%
same,Total Cell Count,[4],414 and 322
same,Population Apoptotic (%),[5],17% and 23%
same,Population Fragmented Nuclei (%),[5],14% and 11%
same,Population Healthy Nuclei (%),[5],80% and 83%
same,Population Hoechst High Intensity Objects (%),[5],2% and 1%
same,Population Membrane Permeable-Phenotype (%),[5],1%
same,Population Mitochondria Different-Phenotype (%),[5],12% and 17%
same,Population Mitotic Cells (%),[5],82% and 76%
same,Population Normal (%),[5],97% and 98%
same,Population Pyknosed Nuclei (%),[5],5% and 4%
same,Population Tubulin-Different-Phenotype (%),[5],11% and 9%
same,Total Cell Count,[5],1128 and 746
same,Population Apoptotic (%),[6],34% and 52%
same,Population Fragmented Nuclei (%),[6],13%
same,Population Healthy Nuclei (%),[6],77% and 75%
same,Population Hoechst High Intensity Objects (%),[6],8% and 9%
same,Population Membrane Permeable-Phenotype (%),[6],1%
same,Population Mitochondria Different-Phenotype (%),[6],29% and 38%
same,Population Mitotic Cells (%),[6],65% and 47%
same,Population Normal (%),[6],91% and 90%
same,Population Pyknosed Nuclei (%),[6],8% and 10%
same,Population Tubulin-Different-Phenotype (%),[6],28% and 30%
same,Total Cell Count,[6],619 and 424
